Experimental data published in ChEMBL document CHEMBL4622914, “Development of a bioavailable boron-containing PI-103 Bioisostere, PI-103BE” (Bioorg Med Chem Lett, 2020).

Tests used:
A549 = assay: Antiproliferative activity against human A549 cells assessed as reduction in cell viability incubated for 4 days by coulter counter method; assay type: functional, cell-based
Summary of the method: (§1)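 Cancer cells were seeded at 50,000 per well in DMEM with 5% FBS. They were exposed to six compound doses for 4 days, with DMSO as vehicle control and a reference inhibitor as positive control. Cells were counted by Coulter counter. Survival ratio is treated cell number over vehicle cell number. IC50 was taken from dose–response curves. Triplicate experiments.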

MDA-MB-231 = assay: Antiproliferative activity against human MDA-MB-231 cells assessed as reduction in cell viability incubated for 4 days by coulter counter method; assay type: functional, cell-based; summary of the method: as §1
HeLa = assay: Antiproliferative activity against human HeLa cells assessed as reduction in cell viability incubated for 4 days by coulter counter method; assay type: functional, cell-based; summary of the method: as §1
CWR22R = assay: Antiproliferative activity against human 22Rv1 cells assessed as reduction in cell viability incubated for 4 days by coulter counter method; assay type: functional, cell-based; summary of the method: as §1
PC-3 = assay: Antiproliferative activity against human PC3 cells assessed as reduction in cell viability incubated for 4 days by coulter counter method; assay type: functional, cell-based; conditions: PC-3, 96 h
Summary of the method: (§2)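 Cells seeded at 50,000 per well in DMEM with 5% FBS, exposed to six concentrations of compound for 4 days; DMSO as vehicle control. Cell numbers counted on a Coulter counter; survival ratio = treated/vehicle cell count. IC50 taken from dose-response curves. Triplicate experiments, mean ± SD.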

SK-OV-3 = assay: Antiproliferative activity against human SKOV3 cells assessed as reduction in cell viability incubated for 4 days by coulter counter method; assay type: functional, cell-based; conditions: SK-OV-3, 96 h; summary of the method: as §2
[1] = Stability of compound in cell culture medium assessed as compound hydrolysis measured after 0.5 hrs; assay type: physicochemical
[2] = Stability of compound in cell culture medium assessed as compound hydrolysis measured after 1 hr; assay type: physicochemical
[3] = Stability of compound in cell culture medium assessed as compound hydrolysis measured after 3 hrs; assay type: physicochemical
[4] = Stability of compound in cell culture medium assessed as compound hydrolysis measured after 8 hrs; assay type: physicochemical
[5] = Stability of compound in cell culture medium assessed as compound hydrolysis measured after 24 hrs; assay type: physicochemical
[6] = Drug concentration in ovariectomized nu/nu mouse plasma at 10 mg/kg, ip measured after 0.5 hrs by UHPLC-MS analysis; assay type: ADME, organism-based; conditions: female
[7] = Drug concentration in ovariectomized nu/nu mouse plasma at 10 mg/kg, ip measured after 1 hr by UHPLC-MS analysis; assay type: ADME, organism-based; conditions: female
[8] = Drug concentration in ovariectomized nu/nu mouse plasma at 10 mg/kg, ip measured after 3 hrs by UHPLC-MS analysis; assay type: ADME, organism-based; conditions: female
[9] = Drug concentration in ovariectomized nu/nu mouse plasma at 10 mg/kg, ip measured after 8 hrs by UHPLC-MS analysis; assay type: ADME, organism-based; conditions: female
[10] = Cmax in ovariectomized nu/nu mouse at 10 mg/kg, ip measured upto 24 hrs by UHPLC-MS analysis; assay type: ADME, organism-based; design: dose 10 mg/kg, route intraperitoneal; conditions: female, in vivo
[11] = Tmax in ovariectomized nu/nu mouse at 10 mg/kg, ip measured upto 24 hrs by UHPLC-MS analysis; assay type: ADME, organism-based; conditions: female, in vivo
[12] = Half life in ovariectomized nu/nu mouse at 10 mg/kg, ip measured upto 24 hrs by UHPLC-MS analysis; assay type: ADME, organism-based; conditions: female, in vivo
Summary of the method: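 Female ovariectomized Nu/Nu mice, 4–6 weeks old, received a single 10 mg/kg i.p. dose as an ethanol solution. Blood was drawn from the orbital sinus at 0.5, 1, 3, 8 and 24 h, one sampling per group, into EDTA. Plasma was spun at 4 °C and stored at −80 °C. Parent and metabolites were quantified by C18 UHPLC–TSQ Vantage MS/MS.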

[13] = AUC in ovariectomized nu/nu mouse at 10 mg/kg, ip measured upto 24 hrs by UHPLC-MS analysis; assay type: ADME, organism-based; design: dose 10 mg/kg, time < 24 hr, route intraperitoneal; conditions: female, in vivo

In the case of `Oc1cccc(-c2nc(N3CCOCC3)c3oc4ncccc4c3n2)c1` [PI-103], the IC50 (A549; A549, 96 h) is reported as 0.18 µM, the IC50 (MDA-MB-231; MDA-MB-231, 96 h) is reported as 0.14 µM and the IC50 (HeLa; 96 h) is reported as 0.16 µM. It also gave an IC50 (CWR22R; 22Rv1, 96 h) of 0.1 µM, an IC50 (PC-3) of 0.17 µM and an IC50 (SK-OV-3) of 0.11 µM. It also gave a Drug degradation [1] of 0.05 µM, a Drug degradation [2] of 0.08 µM and a Drug degradation [3] of 0.12 µM. It also gave a Drug degradation [4] of 0.12 µM, a Drug degradation [5] of 0.14 µM and a concentration at 0.5 h [6] of 0.1 ng/mL. For the same molecule, the concentration at 1 h [7] was 1.4 ng/mL, the concentration at 3 h [8] was 1 ng/mL and the concentration at 8 h [9] was 0.3 ng/mL. The Cmax [10] was 1.4 ng/mL, the Tmax [11] was 1 h and the half-life [12] was 2 h. It also gave an AUC at 24 h [13] of 9.7 ng·h/mL.

With `OB(O)c1cccc(-c2nc(N3CCOCC3)c3oc4ncccc4c3n2)c1` the Activity (A549) was “Dose-dependent effect”, the Activity (MDA-MB-231) was “Dose-dependent effect” and the Activity (HeLa) was “Dose-dependent effect”. The Activity (CWR22R) was “Dose-dependent effect”, the Drug degradation [1] was 2.39 µM and the Drug degradation [2] was 3.08 µM. It also gave a Drug degradation [3] of 3.52 µM, a Drug degradation [4] of 3.55 µM and a Drug degradation [5] of 3.53 µM.
